Experimental findings from ChEMBL document CHEMBL1154727, “Cytotoxic activity of 3-(5-phenyl-3H-[1,2,4]dithiazol-3-yl)chromen-4-ones and 4-oxo-4H-chromene-3-carbothioic acid N-phenylamides” (Eur J Med Chem, 2010) are described below.

In test [1] the test system is IMR-32. Put plainly: Growth inhibition of human IMR32 cells after 48 hrs by sulforhodamine B assay. Format: functional, cell-based. The note with it: IMR-32, 48 h. An outline of the steps:
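Cells kept in RPMI-1640 with 10% FBS, penicillin and streptomycin; trypan blue viability check beforehand. Seeded at 1 × 10^4 cells/well, 24 h at 37 °C, 5% CO2, then treated in quadruplicate for 48 h. Compounds diluted in medium with 50 µg/ml gentamycin; single test level 100 µM. TCA fixation at 4 °C for 1 h, SRB stain, Tris pH 10.5 solubilization, OD 540 nm. IC50 taken as the mean from dose-response curves.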
(Sulforhodamine B stains cellular protein and so reports cell mass.)

The test system of test [2] is HEp-2. Put plainly: Growth inhibition of human Hep2 cells at 1 uM after 48 hrs by sulforhodamine B assay. It is filed as functional. The settings on record: HEp-2, 48 h, read-out: GI. The method, boiled down:
(§1)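 Cells grown in RPMI-1640 with 10% FBS and antibiotics, plated at 1 × 10^4 cells/well for 24 h at 37 °C, 5% CO2. Agents diluted in gentamycin-containing medium, then added in quadruplicate for 48 h. Cells fixed with cold TCA at 4 °C for 1 h, stained with 0.4% SRB, and dye dissolved in 10 mM Tris pH 10.5; absorbance read at 540 nm.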

Test [3] relates to A549. Description: Growth inhibition of human A549 cells at 1 uM after 48 hrs by sulforhodamine B assay. The note with it: A549, 48 h, read-out: GI. Format: functional. The method, boiled down:
as §1

The test system of test [4] is IMR-32. Description: Growth inhibition of human IMR32 cells at 1 uM after 48 hrs by sulforhodamine B assay. Format: functional. The settings on record: IMR-32, 48 h, read-out: GI. The method, boiled down:
as §1

As for `COc1cccc2c1C(=O)c1c(O)c3c(c(O)c1C2=O)C[C@@](O)(C(=O)CO)C[C@@H]3O[C@H]1C[C@H](N)[C@H](O)[C@H](C)O1` [DOXORUBICIN], the IC50 (commonly the midpoint of a concentration-inhibition curve) in test [1] was determined as 1700 nM. In addition, the inhibition of growth at 1 µM stood at 57% in test [2], 93% in test [3] and 55% in test [4].
